Assay results published in ChEMBL document CHEMBL1153726, “Synthesis and anticancer activity of sclerophytin-inspired hydroisobenzofurans” (Bioorg Med Chem Lett, 2009).

Assay: Antitumor activity against human KB3 cells after 96 hrs by MTT assay
Type: functional, cell-based
Conditions: KB3, 96 h
Summary of the method: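 Human KB-3 carcinoma cells exposed to increasing compound concentrations; viability read by MTT colorimetric assay after 96 h. Values are means of triplicate assays, expressed relative to untreated controls.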

C=C(C)[C@H]1CC=C(C)[C@@]2(O)[C@@H]1[C@H](c1ccccc1Br)O[C@@H]2C(=O)OCC1CC1
IC50: 50 µM

C=C(C)[C@H]1CC=C(C)[C@@]2(O)[C@@H]1[C@H](c1cccc(Br)c1)O[C@@H]2C(=O)OCC
IC50: 3 µM

C=C(C)[C@H]1CC=C(C)[C@@]2(O)[C@@H]1[C@H](c1ccccc1Br)O[C@@H]2C(=O)OC
IC50: 5 µM

C=C(C)[C@H]1CC=C(C)C2=CO[C@@H](c3cccc4ccccc34)[C@@H]21
IC50: > 100 µM
